A short description of data set [1]: Protein binding in human plasma. In kind it is ADME, cell-free. Particulars: read-out: PPB (converted).
A short description of data set [2]: Metabolic stability in liver microsomes (unknown origin) assessed as half life at 3 uM measured upto 45 mins in presence of NADPH by LC-MS/MS analysis. It is filed as ADME, Microsome. In a few lines:
(§1)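 Pooled liver microsomes at 0.5 mg/mL protein in 0.1 M phosphate buffer pH 7.4 were incubated with 3 μM compound (0.25% DMSO) at 37 °C. Reactions were started with 1 mM NADPH and sampled at 0, 5, 15, 30 and 45 min. A minus-NADPH control ran for 45 min. Reactions were quenched in methanol and analysed by LC-MS/MS to give CLint and t1/2.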
In general terms: Liver microsomes are vesicles of endoplasmic reticulum, rich in cytochrome P450 enzymes.

The next data set relates to DU-145. Put plainly: Antiproliferative activity against human DU145 cells assessed as reduction in cell growth incubated for 96 hrs by propidium iodide based 2D monolayer assay. In kind it is functional. An outline of the steps: (§2)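 After 24 h recovery, compound in medium or medium alone (control wells) was added at 10 half-log concentrations from 0.0032 to 100 µM, in triplicate, with at most 0.3% DMSO. After 96 h, wells were PBS-washed, stained with 7 µg/ml PI and 0.1% Triton X-100, and fluorescence read at 530/620 nm. IC50 came from a 4-parameter fit, geometric mean.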

The test system of a further data set is LNCaP. Put plainly: Antiproliferative activity against human LNCAP cells assessed as reduction in cell growth incubated for 96 hrs by propidium iodide based 2D monolayer assay. In kind it is functional. An outline of the steps: as §2
The next data set relates to CWR22R. Put plainly: Antiproliferative activity against human 22Rv1 cells assessed as reduction in cell growth incubated for 96 hrs by propidium iodide based 2D monolayer assay. It is filed as functional. An outline of the steps:
as §2

Data set [3] can be described thus: Metabolic stability in liver microsomes (unknown origin) assessed as intrinsic clearance per mg of protein at 3 uM measured upto 45 mins in presence of NADPH by LC-MS/MS analysis. It is filed as ADME, Microsome. The settings on record: read-out: CLH. In a few lines: as §1
Another data set has as its system VCaP. The data set can be described thus: Antiproliferative activity against human VCaP cells assessed as reduction in cell growth incubated for 96 hrs by propidium iodide based 2D monolayer assay. It is filed as functional. An outline of the steps: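 VCaP cells in RPMI 1640 with 10% FCS at 37 °C, 5% CO2, seeded 4,000–20,000 cells/well and left 24 h before dosing. Compounds from DMSO stocks were diluted in half-log steps in medium, 10 concentrations 0.0032–100 μM, triplicate wells, max 0.3% DMSO. After 96 h, cells were washed, stained with 7 μg/ml propidium iodide plus 0.1% Triton X-100 for 1–2 h at room temperature, and fluorescence read at ex 530/em 620 nm.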

Data set [4] deals with Voltage-gated inwardly rectifying potassium channel KCNH2 (Homo sapiens, UniProt Q12809). The data set can be described thus: Inhibition of human ERG expressed in CHO cells by whole-cell voltage-clamp analysis. It is filed as cell-based. An outline of the steps: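 CHO cells expressing hERG were held in Dulbecco's PBS with Ca/Mg, pH 7–7.2, at room temperature. Tail currents were recorded by automated whole-cell voltage clamp after 300 s exposure. […] Quinidine served as positive control and 0.25% DMSO buffer as negative control.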
Voltage-gated inwardly rectifying potassium channel KCNH2, sequence (Q12809 whole entry): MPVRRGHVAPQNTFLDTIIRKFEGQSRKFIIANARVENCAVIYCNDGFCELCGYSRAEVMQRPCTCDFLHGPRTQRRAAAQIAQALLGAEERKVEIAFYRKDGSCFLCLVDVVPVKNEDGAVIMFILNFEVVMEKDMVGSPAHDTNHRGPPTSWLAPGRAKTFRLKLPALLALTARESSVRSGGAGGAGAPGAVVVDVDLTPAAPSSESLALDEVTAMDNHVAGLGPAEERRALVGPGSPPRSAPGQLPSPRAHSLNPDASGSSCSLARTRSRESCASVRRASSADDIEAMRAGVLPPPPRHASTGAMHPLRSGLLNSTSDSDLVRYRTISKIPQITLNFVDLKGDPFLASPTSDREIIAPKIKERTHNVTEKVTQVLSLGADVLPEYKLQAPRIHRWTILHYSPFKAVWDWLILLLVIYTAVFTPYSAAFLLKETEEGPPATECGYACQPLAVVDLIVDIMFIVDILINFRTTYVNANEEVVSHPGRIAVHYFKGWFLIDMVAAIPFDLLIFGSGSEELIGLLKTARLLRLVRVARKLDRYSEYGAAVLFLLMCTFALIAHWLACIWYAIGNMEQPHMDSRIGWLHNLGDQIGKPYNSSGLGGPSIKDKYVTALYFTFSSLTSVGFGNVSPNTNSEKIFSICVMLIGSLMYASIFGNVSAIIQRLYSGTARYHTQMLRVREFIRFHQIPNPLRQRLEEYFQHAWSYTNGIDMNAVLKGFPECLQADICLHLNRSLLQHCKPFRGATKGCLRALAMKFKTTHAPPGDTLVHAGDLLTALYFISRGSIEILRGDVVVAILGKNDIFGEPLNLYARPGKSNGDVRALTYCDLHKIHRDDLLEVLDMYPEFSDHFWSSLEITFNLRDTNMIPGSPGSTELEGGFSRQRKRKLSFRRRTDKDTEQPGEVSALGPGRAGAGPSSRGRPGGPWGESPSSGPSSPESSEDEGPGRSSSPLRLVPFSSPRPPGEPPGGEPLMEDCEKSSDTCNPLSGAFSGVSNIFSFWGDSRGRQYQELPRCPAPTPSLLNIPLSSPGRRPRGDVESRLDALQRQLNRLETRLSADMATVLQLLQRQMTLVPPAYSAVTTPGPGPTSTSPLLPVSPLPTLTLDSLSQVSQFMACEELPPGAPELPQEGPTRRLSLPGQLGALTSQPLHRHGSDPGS

As for `C[C@](O)(CS(=O)(=O)c1ccc(F)cc1)C(=O)Nc1ccc(C#N)c(C(F)(F)F)c1` [(R)-BICALUTAMIDE], in data set [1], the fraction unbound was 0.02. Besides, the half-life at 3 µM in data set [2] was determined as 3.57 h. The Activity entry with DU-145, in the data set on LNCaP, in the data set on CWR22R and in the data set on VCaP was “Dose-dependent effect” throughout. Moreover, the concentration for half-maximal inhibition (IC50) is 45.4 µM in the data set on DU-145 (DU-145, 96 h); 51.6 µM in the data set with VCaP; over 25 µM in data set [4]. For the same molecule, the microsomal CLint at 3 µM in data set [3] amounted to 6.48 µL/min/mg.

The half-life is the time needed for the level to fall by half in the phase considered. As usually defined, the IC50 is the concentration at which inhibition is half-maximal.

The record behind these values is ChEMBL document CHEMBL4364301 (Eur J Med Chem, 2019).
